Data reported in ChEMBL document CHEMBL1125226, “Antineoplastic activity of didemnin congeners: nordidemnin and modified chain analogues” (1991).

Legend:
Assay type in all cases: functional, Mus musculus
B16 [1] = assay: Antitumor activity against B16 melanoma from B6 D2 F1 female mice evaluated as average weight change of animals between day 1 and day 5 after tumor implementation at a dose of 1 mg/kg/day
Outline: (§1)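 B16 melanoma in B6D2F1 female mice: 0.5 mL of tumor homogenate (1 g in 9 mL 0.9% saline) was given ip on day 0. Ip dosing was on days 1, 5 and 9. The readout was the average body weight change between day 1 and day 5 after tumor implantation.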

B16 [2] = assay: Antitumor activity against B16 melanoma from B6 D2 F1 female mice(T/C) was evaluated from the median survival time of treated mice (T) over that of control mice (C) at a dose of 0.25 mg/kg/day
Outline: (§2)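 B6D2F1 female mice (C57BL/6 ♀ × DBA/2 ♂) implanted ip on day 0 with 0.5 mL of B16 tumor suspension (1 g homogenized in 9 mL 0.9% saline). Dosing ip on days 1, 5 and 9. Day-5 survivors give toxicity. Median survival of treated vs control mice gives T/C%, with ≥125% significant.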

B16 [3] = assay: Antitumor activity against B16 melanoma from B6 D2 F1 female mice evaluated as Median survival time of treated mice at a dose of 1 mg/kg/day; outline: as §2
B16 [4] = assay: Antitumor activity against B16 melanoma from B6 D2 F1 female mice(T/C) as median survival time of treated mice (T) over that of control mice (C) at a dose of 0.50 mg/kg/day (repeated ip injections, day 1-9); conditions: route intraperitoneal
Outline: (§3)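 B16 melanoma homogenate (1 g tumor in 9 mL 0.9% saline), 0.5 mL implanted ip on day 0 in B6D2F1 female mice (C57BL/6 ♀ × DBA/2 ♂). Treatment ip once daily from day 1 to day 9. Toxicity scored as survivors on day 5. Median survival recorded and T/C computed as treated/control median survival, ≥125% significant.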

B16 [5] = assay: Antitumor activity against B16 melanoma from B6 D2 F1 female mice evaluated as average weight change of animals between day 1 and day 5 after tumor implementation at a dose of 0.25 mg/kg/day; outline: as §1
L1210 [6] = assay: Antitumor activity against L1210 Lymphoid Leukemia from CDF1 female mice evaluated as the number of survivors on day 5 at a dose of 0.50 mg/kg/day
Outline: (§4)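 L1210 leukemia, 10⁵ cells ip on day 0 into CDF1 female mice (BALB/c ♀ × DBA/2 ♂). Drug in 2% methanol given ip on days 1, 5 and 9, 10 mice per group. Survivors and body weight recorded on days 1 and 5, with toxicity as survivors on day 5. Deaths followed for 30 days. T/C = treated/control median survival time, significant at ≥125%.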

P388 [7] = assay: Antitumor activity against P388 Leukemia from CDF1 female mice evaluated as number of survivors on day 5 at a dose of 1 mg/kg/day
Outline: (§5)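 CDF1 female mice (BALB/c × DBA/2) inoculated ip with 10⁶ P388 cells on day 0. Drug given ip in 2% methanol on days 1, 5 and 9. Ten mice per dose group, with a larger control group. Body weight and survival were recorded on days 1 and 5, with toxicity taken as survivors on day 5. Mortality was followed for 30 days to give median survival time.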

P388 [8] = assay: Average weight change of animals between day 1 and day 5 after tumor implementation at a dose of 0.50 mg/kg/day
Outline: (§6)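 P388 leukemia: CDF1 female mice were inoculated ip with 10⁶ cells on day 0. Treatment in 2% methanol was given ip on days 1, 5 and 9, with 10 mice per group and a larger control group. Body weight was recorded on days 1 and 5 post-implant, and the average change was reported.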

B16 [9] = assay: Antitumor activity against B16 melanoma from B6 D2 F1 female mice as average weight change of animals between day 1 and day 5 after tumor implementation at a dose of 0.03 mg/kg/day (repeated ip injections, day 1-9); conditions: route intraperitoneal
Outline: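 B6D2F1 female mice (C57BL/6 × DBA/2) were implanted ip on day 0 with 0.5 mL of B16 suspension (1 g tumor homogenized in 9 mL 0.9% saline). Ip treatment was given once daily, day 1 to day 9. Body weight was recorded on days 1 and 5 after implantation, and the mean change per group was reported.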

P388 [10] = assay: Antitumor activity (T/C) was evaluated from the median survival time of treated mice (T) over that of control mice (C) at a dose of 0.75 mg/kg/day
Outline: (§7)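 CDF1 female mice (BALB/c ♀ × DBA/2 ♂) given 10⁶ P388 cells ip on day 0. Drug in 2% methanol given ip on days 1, 5 and 9, 10 mice per group and more controls. Toxicity is survivors on day 5, with weight change between days 1 and 5. Mortality followed 30 days. T/C% is treated over control median survival (NCI method), significant at ≥125%.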

B16 [11] = assay: Antitumor activity against B16 melanoma from B6 D2 F1 female mice evaluated as the number of survivors on day 5 at a dose of 0.50 mg/kg/day; outline: as §2
B16 [12] = assay: Antitumor activity against B16 melanoma from B6 D2 F1 female mice(T/C) as median survival time of treated mice (T) over that of control mice (C) at a dose of 0.25 mg/kg/day (repeated ip injections, day 1-9); conditions: route intraperitoneal; outline: as §3
B16 [13] = assay: Antitumor activity against B16 melanoma from B6 D2 F1 female mice evaluated as the number of survivors on day 5 at a dose of 0.06 mg/kg/day (repeated ip injections, day 1-9); conditions: route intraperitoneal; outline: as §3
B16 [14] = assay: Antitumor activity against B16 melanoma from B6 D2 F1 female mice(T/C) as median survival time of treated mice (T) over that of control mice (C) at a dose of 0.06 mg/kg/day (repeated ip injections, day 1-9); conditions: route intraperitoneal; outline: as §3
L1210 [15] = assay: Antitumor activity against L1210 Lymphoid Leukemia from CDF1 female mice as average weight change of animals between day 1 and day 5 after tumor implementation at a dose of 0.25 mg/kg/day
Outline: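 CDF1 female mice (BALB/c × DBA/2) received 10⁵ L1210 cells ip on day 0. Drug was dissolved in 2% methanol and given ip on days 1, 5 and 9, to 10 mice per group. Weights were taken on days 1 and 5, and the mean change was reported.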

L1210 [16] = assay: Antitumor activity against L1210 Lymphoid Leukemia from CDF1 female mice as Median survival time of treated mice at a dose of 0.50 mg/kg/day; outline: as §4
P388 [17] = assay: Antitumor activity (T/C) was evaluated from the median survival time of treated mice (T) over that of control mice (C) at a dose of 0.03 mg/kg/day; outline: as §7
P388 [18] = assay: Average weight change of animals between day 1 and day 5 after tumor implementation at a dose of 0.75 mg/kg/day; outline: as §6
B16 [19] = assay: Antitumor activity against B16 melanoma from B6 D2 F1 female mice evaluated as the number of survivors on day 5 at a dose of 1 mg/kg/day; outline: as §2
P388 [20] = assay: Antitumor activity against P388 Leukemia from CDF1 female mice evaluated as the number of survivors on day 5 at a dose of 0.50 mg/kg/day; outline: as §5
P388 [21] = assay: Average weight change of animals between day 1 and day 5 after tumor implementation at a dose of 1 mg/kg/day; outline: as §6
L1210 [22] = assay: Antitumor activity against L1210 Lymphoid Leukemia from CDF1 female mice evaluated as Median survival time of treated mice at a dose of 0.25 mg/kg/day; outline: as §4
B16 [23] = assay: Antitumor activity against B16 melanoma from B6 D2 F1 female mice evaluated as the number of survivors on day 5 at a dose of 0.50 mg/kg/day (repeated ip injections, day 1-9); conditions: route intraperitoneal; outline: as §3

**Q.** For COc1ccc(C[C@H]2C(=O)O[C@H](C)[C@H](NC(=O)[C@@H](CC(C)C)N(C)C(=O)C3CCCN3C(=O)[C@@H](C)O)C(=O)NC(C(C)C)[C@H](O)CC(=O)O[C@@H](C(C)C)C(=O)[C@H](C)C(=O)N[C@@H](CC(C)C)C(=O)N3CCC[C@H]3C(=O)N2C)cc1 (stereo partly drawn) [NORDIDEMNIN], which Body weight change (B16 [1]) is on record?
**A.** The Body weight change was 0 g.

**Q.** And the T/C (B16 [2])?
**A.** The T/C was 142%.

**Q.** And the “median survival time, days” value (B16 [3])?
**A.** Its value is 29.3.

**Q.** What about the T/C (B16 [4]) of the same compound?
**A.** The T/C was 52%.

**Q.** What about the Body weight change (B16 [5]) of the same compound?
**A.** The Body weight change was 0 g.

**Q.** And the Toxicity (L1210 [6])?
**A.** Its Toxicity is 1.

**Q.** And the Toxicity (P388 [7])?
**A.** Its Toxicity is 1.

**Q.** What about the Body weight change (P388 [8]) of the same compound?
**A.** The Body weight change was -1.2 g.

**Q.** What about the Body weight change (B16 [9]) of the same compound?
**A.** Its Body weight change is -0.1 g.

**Q.** What about the T/C (P388 [10]) of the same compound?
**A.** The T/C was 175%.

**Q.** And the Toxicity (B16 [11])?
**A.** Its Toxicity is 1.

**Q.** What about the T/C (B16 [12]) of the same compound?
**A.** Its T/C is 157%.

**Q.** And the Toxicity (B16 [13])?
**A.** Its Toxicity is 1.

**Q.** And the T/C (B16 [14])?
**A.** The T/C was 146%.

**Q.** What about the Body weight change (L1210 [15]) of the same compound?
**A.** Its Body weight change is 0 g.

**Q.** What about the “median survival time, days” value (L1210 [16]) of the same compound?
**A.** The value was 10.7.

**Q.** And the T/C (P388 [17])?
**A.** Its T/C is 112%.

**Q.** What about the Body weight change (P388 [18]) of the same compound?
**A.** The Body weight change was -1.7 g.

**Q.** What about the Toxicity (B16 [19]) of the same compound?
**A.** The Toxicity was 1.

**Q.** And the Toxicity (P388 [20])?
**A.** Its Toxicity is 1.

**Q.** What about the Body weight change (P388 [21]) of the same compound?
**A.** The Body weight change was -2.3 g.

**Q.** What about the “median survival time, days” value (L1210 [22]) of the same compound?
**A.** Its value is 10.1.

**Q.** And the Toxicity (B16 [23])?
**A.** The Toxicity was 1.
